# According to ChEMBL document CHEMBL4400562, “Plumbagin Increases Paclitaxel-Induced Cell Death and Overcomes Paclitaxel Resistance in Breast Cancer Cells through ERK-Mediated Apoptosis Induction” (J Nat Prod, 2019):
# Activity calls are given as the source filed them. No cut-off for these calls is given here.
# Legend:
# MCF7 [1] = test: Induction of apoptosis in human MCF7 cells at 1 nM after 24 hrs by Annexin V-phycoerythrin/7-AAD staining based flow cytometric analysis relative to control; type: functional
# BT-474 [2] = test: Induction of apoptosis in human BT474 cells at 2 nM after 24 hrs by Annexin V-phycoerythrin/7-AAD staining based flow cytometric analysis relative to control; type: functional
# MDA-MB-468 [3] = test: Induction of apoptosis in human MDA-MB-468 cells at 1 nM after 24 hrs by Annexin V-phycoerythrin/7-AAD staining based flow cytometric analysis relative to control; type: functional
# MDA-MB-468 [4] = test: Synergistic cytotoxicity against human MDA-MB-468 cells assessed as combination index at 0.5 to 2 uM after 24 hrs in presence of 5 to 20 nM of paclitaxel by MTT assay; type: functional
# Outline: (§1)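 The Chou–Talalay median-effect method was applied to 24 h MTT viability data. Five fixed-ratio plumbagin (μM)/paclitaxel (nM) combinations were used: for MCF-7 1/0.5, 2/1, 3/3, 4/5, 5/10. Cell-line-specific series were used for BT474 and MDA-MB-468. Single agents were run in parallel. CI was computed at several effect levels.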
# BT-474 [5] = test: Synergistic cytotoxicity against human BT474 cells assessed as combination index at 1 to 5 uM after 24 hrs in presence of 0.1 to 20 nM of paclitaxel by MTT assay; type: functional; outline: as §1
# MCF7 [6] = test: Synergistic cytotoxicity against human MCF7 cells assessed as combination index at 1 to 5 uM after 24 hrs in presence of 0.5 to 10 nM of paclitaxel by MTT assay; type: functional; outline: as §1
# MCF7 [7] = test: Induction of apoptosis in human MCF7 cells up to 3 uM after 24 hrs in presence of 1 nM of paclitaxel by Annexin V-phycoerythrin/7-AAD staining based flow cytometric analysis relative to control; type: functional
# Outline: (§2)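 Cells were treated for 24 h with single agents or combinations, then washed in annexin-binding buffer and stained with annexin V-PE and 7-AAD for 30 min at 15 °C in the dark. Apoptotic fraction was read by flow cytometry. DMSO was 0.5% final. Data from at least three independent experiments, one-way ANOVA with Tukey's test.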
# BT-474 [8] = test: Induction of apoptosis in human BT474 cells up to 2.5 uM after 24 hrs in presence of 2 nM of paclitaxel by Annexin V-phycoerythrin/7-AAD staining based flow cytometric analysis relative to control; type: functional; outline: as §2
# MCF7 [9] = test: Induction of apoptosis in human MCF7 cells pre-treated with ERK1/2 siRNA at 2 uM in presence of 1 nM paclitaxel by Annexin V-phycoerythrin/7-AAD staining based flow cytometric analysis relative to control; type: functional, cell-based
# Outline: (§3)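 Cells were transiently transfected for 24 h with ERK1 and ERK2 siRNA (0.5 μg) or scrambled control siRNA, with knockdown checked by Western blot. Cells were then treated for 24 h with the combination, stained with annexin V-PE and 7-AAD, and analysed by flow cytometry. Apoptosis was compared against control-siRNA cells.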
# MDA-MB-468 [10] = test: Induction of apoptosis in human MDA-MB-468 cells at 0.2 uM after 24 hrs in presence of 1 nM of paclitaxel by Annexin V-phycoerythrin/7-AAD staining based flow cytometric analysis relative to control; type: functional; outline: as §2
# MDA-MB-468 [11] = test: Induction of apoptosis in human MDA-MB-468 cells at 0.5 uM after 24 hrs in presence of 1 nM of paclitaxel by Annexin V-phycoerythrin/7-AAD staining based flow cytometric analysis relative to control; type: functional; outline: as §2
# [12] = target: T1, Mitogen-activated protein kinase; ERK1/ERK2 (Homo sapiens) (UniProt P27361+P28482); test: Inhibition of ERK1/2 in human MCF7 cells assessed as reduction in EGF-induced phosphorylation of ERK1/2 level up to 1 uM preincubated for 24 hrs followed by EGF addition and measured after 30 mins by Western blot analysis; type: cell-based
# [13] = target: T1, Mitogen-activated protein kinase; ERK1/ERK2 (Homo sapiens); test: Inhibition of ERK1/2 in human BT474 cells assessed as reduction in EGF-induced phosphorylation of ERK1/2 level up to 1 uM preincubated for 24 hrs followed by EGF addition and measured after 30 mins by Western blot analysis; type: cell-based
# [14] = target: T1, Mitogen-activated protein kinase; ERK1/ERK2 (Homo sapiens); test: Inhibition of ERK1/2 in human MDA-MB-468 cells assessed as reduction in EGF-induced phosphorylation of ERK1/2 level up to 0.5 uM preincubated for 24 hrs followed by EGF addition and measured after 30 mins by Western blot analysis; type: cell-based
# [15] = target: T1, Mitogen-activated protein kinase; ERK1/ERK2 (Homo sapiens); test: Inhibition of ERK1/2 in human MCF7 cells assessed as reduction in EGF-induced phosphorylation of ERK1/2 at Thr202/Tyr204 residues up to 3 uM preincubated for 1 hrs followed by EGF addition and measured after 30 mins by AlphaScreen analysis relative to control; type: cell-based
# [16] = target: T1, Mitogen-activated protein kinase; ERK1/ERK2 (Homo sapiens); test: Inhibition of ERK1/2 in human BT474 cells assessed as reduction in EGF-induced phosphorylation of ERK1/2 at Thr202/Tyr204 residues up to 2 uM preincubated for 1 hrs followed by EGF addition and measured after 30 mins by AlphaScreen analysis relative to control; type: cell-based
# [17] = target: T1, Mitogen-activated protein kinase; ERK1/ERK2 (Homo sapiens); test: Inhibition of ERK1/2 in human MDA-MB-468 cells assessed as reduction in EGF-induced phosphorylation of ERK1/2 at Thr202/Tyr204 residues up to 1 uM preincubated for 1 hrs followed by EGF addition and measured after 30 mins by AlphaScreen analysis relative to control; type: cell-based
# [18] = target: T1, Mitogen-activated protein kinase; ERK1/ERK2 (Homo sapiens); test: Inhibition of ERK1/2 in human MCF7 cells assessed as reduction in paclitaxel-induced phosphorylation of ERK1/2 at Thr202/Tyr204 residues up to 3 uM preincubated for 1 hrs followed by 1 nM paclitaxel addition and measured after 30 mins by AlphaScreen analysis relative to control; type: cell-based
# [19] = target: T1, Mitogen-activated protein kinase; ERK1/ERK2 (Homo sapiens); test: Inhibition of ERK1/2 in human BT474 cells assessed as reduction in paclitaxel-induced phosphorylation of ERK1/2 at Thr202/Tyr204 residues up to 2 uM preincubated for 1 hrs followed by 1 nM paclitaxel addition and measured after 30 mins by AlphaScreen analysis relative to control; type: cell-based
# [20] = target: T1, Mitogen-activated protein kinase; ERK1/ERK2 (Homo sapiens); test: Inhibition of ERK1/2 in human MDA-MB-468 cells assessed as reduction in paclitaxel-induced phosphorylation of ERK1/2 at Thr202/Tyr204 residues up to 1 uM preincubated for 1 hrs followed by 1 nM paclitaxel addition and measured after 30 mins by AlphaScreen analysis relative to control; type: cell-based
# MDA-MB-468 [21] = test: Induction of apoptosis in human MDA-MB-468 cells pre-treated with ERK1/2 siRNA at 0.2 uM in presence of 1 nM paclitaxel by Annexin V-phycoerythrin/7-AAD staining based flow cytometric analysis relative to control; type: functional; outline: as §3
# BT-474 [22] = test: Induction of apoptosis in human BT474 cells pre-treated with ERK1/2 siRNA at 1.5 uM in presence of 2 nM paclitaxel by Annexin V-phycoerythrin/7-AAD staining based flow cytometric analysis relative to control; type: functional, cell-based; outline: as §3
# MCF7 [23] = test: Cytotoxicity against human MCF7 cells assessed as reduction in cell viability after 24 hrs by MTT assay; conditions: MCF7, 24 h
# MCF7/PTX [24] = test: Cytotoxicity against paclitaxel-resistant human MCF7/PTX cells assessed as reduction in cell viability after 24 hrs by MTT assay; type: functional, cell-based
# Outline: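 MTT viability after 24 h exposure. MCF-7/PTX cells were derived from MCF-7 by three months of culture in rising paclitaxel (0.4 to 6.0 nM). Cells grew in RPMI with 10% FBS at 37 °C, 5% CO2. Compounds were dissolved in DMSO, 0.5% final. At least three independent experiments.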
# MCF7/PTX [25] = test: Induction of apoptosis in paclitaxel-resistant human MCF7/PTX cells at 3 uM after 24 hrs by Annexin V-phycoerythrin/7-AAD staining based flow cytometric analysis relative to control; type: functional; outline: as §2
# MCF7 [26] = test: Induction of apoptosis in human MCF7 cells at 3 uM after 24 hrs by Annexin V-phycoerythrin/7-AAD staining based flow cytometric analysis relative to control; type: functional; outline: as §2
# [27] = target: T1, Mitogen-activated protein kinase; ERK1/ERK2 (Homo sapiens); test: Inhibition of ERK1/2 in paclitaxel-resistant human MCF7/PTX cells assessed as reduction in paclitaxel-induced phosphorylation of ERK1/2 at Thr202/Tyr204 residues up to 3 uM preincubated for 1 hrs followed by 1 nM paclitaxel addition and measured after 30 mins by AlphaScreen analysis; type: cell-based
# MCF7/PTX [28] = test: Potentiation of paclitaxel-induced apoptosis in paclitaxel-resistant human MCF7/PTX cells at 2 uM after 24 hrs by Annexin V-phycoerythrin/7-AAD staining based flow cytometric analysis; type: functional, cell-based; outline: as §2
# T1 sequence (P27361 whole entry, looked up): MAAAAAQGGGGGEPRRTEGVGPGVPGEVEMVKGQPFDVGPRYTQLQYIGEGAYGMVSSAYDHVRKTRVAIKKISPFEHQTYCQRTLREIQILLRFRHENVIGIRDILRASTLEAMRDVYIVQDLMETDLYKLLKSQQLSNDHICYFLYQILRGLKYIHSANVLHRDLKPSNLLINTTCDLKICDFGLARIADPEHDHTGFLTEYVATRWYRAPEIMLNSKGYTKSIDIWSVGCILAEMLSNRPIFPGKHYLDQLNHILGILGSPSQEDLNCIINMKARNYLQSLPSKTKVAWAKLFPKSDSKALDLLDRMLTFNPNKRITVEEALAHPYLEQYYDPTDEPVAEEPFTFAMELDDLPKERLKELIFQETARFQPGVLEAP
# T1 sequence (P28482 whole entry, looked up): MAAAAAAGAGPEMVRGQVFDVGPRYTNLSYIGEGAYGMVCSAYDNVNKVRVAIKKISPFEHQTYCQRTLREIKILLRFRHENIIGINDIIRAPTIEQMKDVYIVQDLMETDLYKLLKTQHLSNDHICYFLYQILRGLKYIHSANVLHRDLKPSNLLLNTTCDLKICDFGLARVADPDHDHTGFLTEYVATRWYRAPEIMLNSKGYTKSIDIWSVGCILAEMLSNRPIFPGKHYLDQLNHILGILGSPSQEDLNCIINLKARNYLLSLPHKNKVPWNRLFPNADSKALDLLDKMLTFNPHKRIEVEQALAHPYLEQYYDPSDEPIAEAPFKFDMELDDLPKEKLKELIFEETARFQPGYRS
smiles,measurement,setting,value
CC(=O)O[C@H]1C(=O)[C@@]2(C)[C@H]([C@H](OC(=O)c3ccccc3)[C@]3(O)C[C@H](OC(=O)[C@H](O)[C@@H](NC(=O)c4ccccc4)c4ccccc4)C(C)=C1C3(C)C)[C@]1(OC(C)=O)CO[C@@H]1C[C@@H]2O [PACLITAXEL],Activity,MCF7 [1],10 - 15%
same,Activity,BT-474 [2],10 - 15%
same,Activity,MDA-MB-468 [3],10 - 15%
CC1=CC(=O)c2c(O)cccc2C1=O [PLUMBAGIN],CI,MDA-MB-468 [4],0.5 - 1
same,CI,BT-474 [5],0.6
same,CI,MCF7 [6],0.9
same,Activity,MCF7 [7],10%
same,Activity,BT-474 [8],15%
same,Activity,MCF7 [9],Active
same,Activity,MDA-MB-468 [10],20%
same,Activity,MDA-MB-468 [11],35%
same,inhibition,[12],Active
same,inhibition,[13],Active
same,inhibition,[14],Active
same,inhibition,[15],Active
same,inhibition,[16],Active
same,inhibition,[17],Active
same,inhibition,[18],Active
same,inhibition,[19],Active
same,inhibition,[20],Active
same,Activity,MDA-MB-468 [21],25%
same,Activity,BT-474 [22],Active
same,IC50,MCF7 [23],3.5 µM
same,IC50,MCF7/PTX [24],3.5 µM
same,Activity,MCF7/PTX [25],20%
same,Activity,MCF7 [26],20%
same,inhibition,[27],Active
same,Activity,MCF7/PTX [28],Active
